# Experimental data reported in ChEMBL document CHEMBL4261600 (Eur J Med Chem, 2018).
# How the values were obtained:
# [1] = target: Mitogen-activated protein kinase kinase kinase 9 (Homo sapiens) (UniProt P80192); assay: Binding affinity to wild-type human partial length MLK1 (V88 to W426 residues) expressed in bacterial expression system assessed as remaining unbound target protein level at 1000 nM by Kinomescan method relative to control
# In short: (§1)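 KINOMEscan binding panel of 468 kinases/mutants. Inhibitor was tested at a single concentration of 1 μM. Binding is reported as percent of control, defined relative to a DMSO control.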
# [2] = target: Serine/threonine-protein kinase MRCK alpha (Homo sapiens) (UniProt Q5VT25); assay: Binding affinity to wild-type human partial length MRCKA (L57 to V418 residues) expressed in bacterial expression system assessed as remaining unbound target protein level at 1000 nM by Kinomescan method relative to control
# [3] = target: Mitogen-activated protein kinase kinase kinase 14 (Homo sapiens) (UniProt Q99558); assay: Binding affinity to wild-type human partial length NIK (L318 to P947 residues) expressed in mammalian expression system assessed as remaining unbound target protein level at 1000 nM by Kinomescan method relative to control
# [4] = target: Ephrin type-A receptor 1 (Homo sapiens) (UniProt P21709); assay: Binding affinity to wild-type human partial length EPHA1 (V588 to I913 residues) expressed in bacterial expression system assessed as remaining unbound target protein level at 1000 nM by Kinomescan method relative to control; in short: as §1
# [5] = system: Epidermal growth factor receptor (Homo sapiens), P00533 [G719S]; assay: Binding affinity to human partial length EGFR G719S mutant (R669 to V1011 residues) expressed in bacterial expression system assessed as remaining unbound target protein level at 1000 nM by Kinomescan method relative to control
# In short: (§2)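 KINOMEscan competition-binding profiling across the panel of 468 kinases and mutants, with inhibitor tested at 1 μM. Binding is expressed as percent of control, with DMSO as the reference control.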
# [6] = target: Mitogen-activated protein kinase 6 (Homo sapiens) (UniProt Q16659); assay: Binding affinity to wild-type human partial length ERK3 (M1 to P413 residues) expressed in bacterial expression system assessed as remaining unbound target protein level at 1000 nM by Kinomescan method relative to control
# [7] = target: Inhibitor of nuclear factor kappa-B kinase subunit epsilon (Homo sapiens) (UniProt Q14164); assay: Binding affinity to wild-type human full length IKK-epsilon (M1 to V716 residues) expressed in mammalian expression system assessed as remaining unbound target protein level at 1000 nM by Kinomescan method relative to control
# In short: (§3)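 KINOMEscan competition binding profile across a panel of 468 kinases and mutants, with the inhibitor tested at a single concentration of 1 μM. Binding is reported as percent of control, meaning signal relative to a DMSO control.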
# [8] = target: Mitogen-activated protein kinase 7 (Homo sapiens) (UniProt Q13164); assay: Binding affinity to wild-type human partial length ERK5 (M1 to A409 residues) expressed in bacterial expression system assessed as remaining unbound target protein level at 1000 nM by Kinomescan method relative to control
# [9] = species on record: Homo sapiens; assay: Selectivity ratio of IC50 for recombinant full length His-tagged human CDK7/cyclin H/MNAT1 to IC50 for recombinant full length His-tagged human CDK9/CyclinT1
# [10] = target: Serine/threonine-protein kinase ULK1 (Homo sapiens) (UniProt O75385); assay: Binding affinity to wild-type human partial length ULK1 (M1 to T309 residues) expressed in mammalian expression system assessed as remaining unbound target protein level at 1000 nM by Kinomescan method relative to control
# [11] = system: Mast/stem cell growth factor receptor Kit (Homo sapiens), P10721 [D816H]; assay: Binding affinity to human partial length KIT D816H mutant (I571 to D952 residues) expressed in mammalian expression system assessed as remaining unbound target protein level at 1000 nM by Kinomescan method relative to control; in short: as §2
# [12] = target: Cyclin-dependent kinase-like 1 (Homo sapiens) (UniProt Q00532); assay: Binding affinity to wild-type human full length CDKL1 (M1 to I358 residues) expressed in mammalian expression system assessed as remaining unbound target protein level at 1000 nM by Kinomescan method relative to control
# In short: (§4)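 Single-point competition binding screen across a panel of 468 kinases and mutants, with the inhibitor at 1 μM. Binding is read out as percent of a DMSO control, and targets below 1 percent control were classed as strong binders.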
# [13] = target: Ribosomal protein S6 kinase alpha-6 (Homo sapiens) (UniProt Q9UK32); assay: Binding affinity to wild-type human partial length N-terminal RSK4 kinase domain 1 (M1 to E397 residues) expressed in mammalian expression system assessed as remaining unbound target protein level at 1000 nM by Kinomescan method relative to control; in short: as §1
# [14] = target: Calcium/calmodulin-dependent protein kinase kinase 2 (Homo sapiens) (UniProt Q96RR4); assay: Binding affinity to wild-type human partial length CAMKK2 (D65 to V471 residues) expressed in bacterial expression system assessed as remaining unbound target protein level at 1000 nM by Kinomescan method relative to control
# In short: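 Profiled in a KINOMEscan binding panel with the inhibitor at a single concentration of 1 μM. Binding to each kinase was read out as percent of control, relative to a DMSO control. Strong binders were defined as those with a percent control value below 1.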
# [15] = target: Dual specificity mitogen-activated protein kinase kinase 3 (Homo sapiens) (UniProt P46734); assay: Binding affinity to wild-type human full length MEK3 (M1 to S318 residues) expressed in mammalian expression system assessed as remaining unbound target protein level at 1000 nM by Kinomescan method relative to control; in short: as §3
# [16] = Apparent volume of distribution in Sprague-Dawley rat at 3 mg/kg, iv by LC-MS/MS analysis; format: ADME, organism-based; conditions: in vivo, read-out: Vz
# In short: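 Non-compartmental PK. Male SD rats 190-210 g, mice and beagle dogs acclimatized one week, fasted 12 h with water, split into iv and po groups (mice 48, rats 6, dogs 6). iv 3/3/2 mg/kg (mice/rats/dogs); po 10/20/10 mg/kg; vehicle DMSO in 5% glucose water. Blood at 2 or 5 to 720 min; plasma protein-precipitated with methanol, caffeine internal standard, LC-MS/MS.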
# [17] = species on record: Homo sapiens; assay: Selectivity ratio of IC50 for recombinant GST-tagged inactive state of human CDK16 (108 to end residues)/cyclin Y (2 to end residues) to IC50 for recombinant full length His-tagged human CDK9/CyclinT1
# [18] = target: Serine/threonine-protein kinase NLK (Homo sapiens) (UniProt Q9UBE8); assay: Binding affinity to wild-type human full length NLK (M13 to E527 residues) expressed in bacterial expression system assessed as remaining unbound target protein level at 1000 nM by Kinomescan method relative to control; in short: as §4
# [19] = Clearance in beagle dog at 2 mg/kg, iv by LC-MS/MS analysis; format: ADME, organism-based, Canis lupus familiaris; conditions: in vivo
# [20] = target: Citron Rho-interacting kinase (Homo sapiens) (UniProt O14578); assay: Binding affinity to wild-type human partial length CIT (M68 to E432 residues) expressed in bacterial expression system assessed as remaining unbound target protein level at 1000 nM by Kinomescan method relative to control; in short: as §3
# [21] = Tmax in Sprague-Dawley rat at 20 mg/kg, po by LC-MS/MS analysis; format: ADME, organism-based; conditions: in vivo
# Mitogen-activated protein kinase kinase kinase 9 (Homo sapiens), sequence (P80192 whole entry, looked up, the tested form may be a part): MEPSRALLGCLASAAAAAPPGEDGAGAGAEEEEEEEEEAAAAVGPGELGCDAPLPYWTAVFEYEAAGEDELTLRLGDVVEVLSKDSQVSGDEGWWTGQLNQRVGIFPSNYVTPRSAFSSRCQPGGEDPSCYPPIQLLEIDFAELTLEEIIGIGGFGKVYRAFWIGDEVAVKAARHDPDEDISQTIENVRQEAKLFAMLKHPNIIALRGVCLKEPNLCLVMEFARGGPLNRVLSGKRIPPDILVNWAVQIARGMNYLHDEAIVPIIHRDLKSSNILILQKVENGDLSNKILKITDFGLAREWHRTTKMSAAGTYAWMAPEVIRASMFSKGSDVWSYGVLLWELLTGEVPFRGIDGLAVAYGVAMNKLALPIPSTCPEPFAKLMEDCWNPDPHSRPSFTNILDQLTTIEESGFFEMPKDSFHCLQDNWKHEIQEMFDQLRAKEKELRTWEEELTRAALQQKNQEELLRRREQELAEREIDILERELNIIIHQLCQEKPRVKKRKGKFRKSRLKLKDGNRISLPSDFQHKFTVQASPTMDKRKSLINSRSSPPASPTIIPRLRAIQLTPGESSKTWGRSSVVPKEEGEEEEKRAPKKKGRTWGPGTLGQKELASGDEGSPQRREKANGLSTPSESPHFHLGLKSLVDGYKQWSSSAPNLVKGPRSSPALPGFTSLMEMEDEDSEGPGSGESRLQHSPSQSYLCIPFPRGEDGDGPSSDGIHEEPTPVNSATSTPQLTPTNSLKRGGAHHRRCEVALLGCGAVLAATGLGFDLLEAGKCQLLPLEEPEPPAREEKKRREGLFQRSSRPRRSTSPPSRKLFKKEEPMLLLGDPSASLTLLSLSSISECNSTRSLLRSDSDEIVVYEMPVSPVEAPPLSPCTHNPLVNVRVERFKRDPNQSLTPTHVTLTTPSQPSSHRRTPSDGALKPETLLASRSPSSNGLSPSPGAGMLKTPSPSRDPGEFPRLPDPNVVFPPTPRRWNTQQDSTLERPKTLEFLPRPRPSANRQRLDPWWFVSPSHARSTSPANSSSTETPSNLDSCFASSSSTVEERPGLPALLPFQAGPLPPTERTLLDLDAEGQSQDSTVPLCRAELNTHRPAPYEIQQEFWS
# Ribosomal protein S6 kinase alpha-6 (Homo sapiens), sequence (Q9UK32 whole entry, the tested form may be a part): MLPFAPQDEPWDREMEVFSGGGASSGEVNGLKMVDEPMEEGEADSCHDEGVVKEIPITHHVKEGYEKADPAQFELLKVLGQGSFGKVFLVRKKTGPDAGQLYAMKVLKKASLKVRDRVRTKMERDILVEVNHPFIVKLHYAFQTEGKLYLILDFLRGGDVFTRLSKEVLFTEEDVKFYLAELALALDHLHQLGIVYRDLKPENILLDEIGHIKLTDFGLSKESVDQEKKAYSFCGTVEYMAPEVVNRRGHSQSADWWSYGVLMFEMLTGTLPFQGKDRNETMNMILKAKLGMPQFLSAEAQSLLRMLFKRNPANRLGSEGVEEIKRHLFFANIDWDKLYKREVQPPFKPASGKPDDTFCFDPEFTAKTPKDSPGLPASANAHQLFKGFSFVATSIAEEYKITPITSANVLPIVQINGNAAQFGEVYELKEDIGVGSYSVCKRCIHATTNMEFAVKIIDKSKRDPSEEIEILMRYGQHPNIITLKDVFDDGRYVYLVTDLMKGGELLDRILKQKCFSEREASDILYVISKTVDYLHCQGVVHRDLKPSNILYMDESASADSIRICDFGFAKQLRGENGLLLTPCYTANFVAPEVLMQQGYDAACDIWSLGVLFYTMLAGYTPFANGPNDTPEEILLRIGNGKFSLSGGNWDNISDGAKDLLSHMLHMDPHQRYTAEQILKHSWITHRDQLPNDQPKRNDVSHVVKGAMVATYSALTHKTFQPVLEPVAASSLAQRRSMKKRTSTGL
# Mitogen-activated protein kinase 6 (Homo sapiens), sequence (Q16659 whole entry, the tested form may be a part): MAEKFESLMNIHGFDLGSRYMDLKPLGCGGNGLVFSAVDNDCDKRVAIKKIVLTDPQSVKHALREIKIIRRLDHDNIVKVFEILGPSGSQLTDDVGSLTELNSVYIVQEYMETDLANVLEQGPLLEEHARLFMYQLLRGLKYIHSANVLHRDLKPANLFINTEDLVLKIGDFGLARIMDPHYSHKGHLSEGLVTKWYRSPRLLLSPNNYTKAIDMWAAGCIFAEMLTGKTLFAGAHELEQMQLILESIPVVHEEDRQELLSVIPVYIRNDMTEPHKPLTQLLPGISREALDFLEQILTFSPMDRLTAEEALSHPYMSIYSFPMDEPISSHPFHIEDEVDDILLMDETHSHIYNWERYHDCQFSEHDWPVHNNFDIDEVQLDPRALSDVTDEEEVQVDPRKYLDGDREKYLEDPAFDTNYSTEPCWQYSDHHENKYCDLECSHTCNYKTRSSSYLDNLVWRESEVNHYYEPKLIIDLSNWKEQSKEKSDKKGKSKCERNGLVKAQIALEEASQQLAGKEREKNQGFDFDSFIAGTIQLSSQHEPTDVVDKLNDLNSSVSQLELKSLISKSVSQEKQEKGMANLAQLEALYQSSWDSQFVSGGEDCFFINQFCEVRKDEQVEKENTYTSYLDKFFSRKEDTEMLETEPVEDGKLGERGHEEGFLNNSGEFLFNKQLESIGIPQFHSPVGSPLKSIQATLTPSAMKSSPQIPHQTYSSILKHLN
# Mitogen-activated protein kinase kinase kinase 14 (Homo sapiens), sequence (Q99558 whole entry, looked up, the tested form may be a part): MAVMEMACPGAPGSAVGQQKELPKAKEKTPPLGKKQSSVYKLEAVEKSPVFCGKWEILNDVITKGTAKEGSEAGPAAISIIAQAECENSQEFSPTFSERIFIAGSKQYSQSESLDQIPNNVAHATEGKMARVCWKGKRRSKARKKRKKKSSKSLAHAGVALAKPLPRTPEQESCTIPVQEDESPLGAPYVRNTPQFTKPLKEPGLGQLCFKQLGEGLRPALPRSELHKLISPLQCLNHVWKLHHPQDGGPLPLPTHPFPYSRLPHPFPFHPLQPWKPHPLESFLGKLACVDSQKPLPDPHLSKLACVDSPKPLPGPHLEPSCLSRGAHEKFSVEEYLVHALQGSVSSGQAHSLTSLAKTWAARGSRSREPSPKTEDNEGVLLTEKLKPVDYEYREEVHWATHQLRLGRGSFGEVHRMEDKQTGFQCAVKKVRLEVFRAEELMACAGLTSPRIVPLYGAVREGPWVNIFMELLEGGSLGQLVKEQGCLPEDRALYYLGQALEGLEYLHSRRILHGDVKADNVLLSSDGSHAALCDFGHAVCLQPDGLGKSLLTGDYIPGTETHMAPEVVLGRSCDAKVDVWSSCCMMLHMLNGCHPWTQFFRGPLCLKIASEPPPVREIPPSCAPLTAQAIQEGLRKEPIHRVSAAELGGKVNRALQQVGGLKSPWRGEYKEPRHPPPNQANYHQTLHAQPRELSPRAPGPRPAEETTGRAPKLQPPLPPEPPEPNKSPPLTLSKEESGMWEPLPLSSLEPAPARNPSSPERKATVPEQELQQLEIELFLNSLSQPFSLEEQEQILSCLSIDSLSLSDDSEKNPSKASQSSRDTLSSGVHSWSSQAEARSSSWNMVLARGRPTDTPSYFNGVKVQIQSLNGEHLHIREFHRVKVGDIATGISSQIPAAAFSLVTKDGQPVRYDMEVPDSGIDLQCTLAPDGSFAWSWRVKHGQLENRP
# Serine/threonine-protein kinase NLK (Homo sapiens), sequence (Q9UBE8 whole entry, the tested form may be a part): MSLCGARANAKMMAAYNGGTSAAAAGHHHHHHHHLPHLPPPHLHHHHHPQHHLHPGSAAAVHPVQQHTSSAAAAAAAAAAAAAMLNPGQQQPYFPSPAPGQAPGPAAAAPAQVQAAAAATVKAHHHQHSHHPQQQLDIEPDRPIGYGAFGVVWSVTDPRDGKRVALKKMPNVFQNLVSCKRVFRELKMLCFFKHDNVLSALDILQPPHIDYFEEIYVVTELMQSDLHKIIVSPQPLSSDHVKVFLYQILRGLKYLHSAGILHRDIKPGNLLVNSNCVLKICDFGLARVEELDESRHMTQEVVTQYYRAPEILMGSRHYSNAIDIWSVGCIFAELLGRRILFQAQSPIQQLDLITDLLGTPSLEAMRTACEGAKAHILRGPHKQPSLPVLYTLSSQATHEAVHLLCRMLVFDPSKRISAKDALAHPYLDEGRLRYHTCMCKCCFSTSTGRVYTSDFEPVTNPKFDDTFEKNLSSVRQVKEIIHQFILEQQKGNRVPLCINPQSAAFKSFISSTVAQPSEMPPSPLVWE
# Inhibitor of nuclear factor kappa-B kinase subunit epsilon (Homo sapiens), sequence (Q14164 whole entry, the tested form may be a part): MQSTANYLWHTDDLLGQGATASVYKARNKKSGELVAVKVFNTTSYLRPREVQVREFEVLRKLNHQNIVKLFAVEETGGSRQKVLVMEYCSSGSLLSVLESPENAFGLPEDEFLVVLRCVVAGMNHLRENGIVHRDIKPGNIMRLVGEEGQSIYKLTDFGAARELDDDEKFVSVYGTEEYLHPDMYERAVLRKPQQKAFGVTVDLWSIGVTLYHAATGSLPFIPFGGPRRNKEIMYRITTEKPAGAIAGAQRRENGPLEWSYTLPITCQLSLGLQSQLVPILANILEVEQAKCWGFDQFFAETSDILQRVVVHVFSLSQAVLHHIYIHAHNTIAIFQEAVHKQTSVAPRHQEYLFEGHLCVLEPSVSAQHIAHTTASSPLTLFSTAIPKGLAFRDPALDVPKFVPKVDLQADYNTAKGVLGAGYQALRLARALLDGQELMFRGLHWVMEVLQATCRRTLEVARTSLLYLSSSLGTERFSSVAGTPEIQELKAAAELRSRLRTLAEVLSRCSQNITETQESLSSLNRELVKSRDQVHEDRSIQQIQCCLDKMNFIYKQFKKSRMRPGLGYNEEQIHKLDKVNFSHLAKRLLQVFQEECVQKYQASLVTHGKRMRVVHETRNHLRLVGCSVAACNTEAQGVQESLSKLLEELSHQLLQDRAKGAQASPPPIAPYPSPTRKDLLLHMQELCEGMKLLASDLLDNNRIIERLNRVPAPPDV
structure (smiles),measurement,setting,value
COCCN[C@H]1CC[C@H](Nc2cc(-c3csc(NCC4(C#N)CCOCC4)n3)c(Cl)cn2)CC1,Activity,[1],86%
same,Activity,[2],83%
same,Activity,[3],100%
same,Activity,[4],39%
same,Activity,[5],82%
same,Activity,[6],88%
same,Activity,[7],99%
same,Activity,[8],88%
same,Ratio IC50,[9],> 1000
same,Activity,[10],100%
same,Activity,[11],72%
same,Activity,[12],96%
same,Activity,[13],94%
same,Activity,[14],100%
same,Activity,[15],86%
same,Vd,[16],44.5 L/kg
same,Ratio IC50,[17],300
same,Activity,[18],100%
same,clearance,[19],11.9 mL/min/kg
same,Activity,[20],23%
same,Tmax,[21],3.33 h
